Data published in ChEMBL document CHEMBL2331356, “Synthesis of gatifloxacin derivatives and their biological activities against Mycobacterium leprae and Mycobacterium tuberculosis” (Bioorg Med Chem, 2013).
≈ marks a conversion by molar mass, not a printed value. Calls of active or inactive are those of the source. The calls are words filed in the database; no cut-off is given here.

Columns and labels:
Mycobacterium leprae [1] = experiment: Inhibition of Mycobacterium leprae DNA gyrase GyrA/GyrB assessed as reduction of enzyme supercoiling activity using relaxed pBR322 DNA substrate incubated for 2 hrs at 30 degC by ethidium bromide based gel electrophoresis
[2] = system: Mycobacterium tuberculosis; experiment: Antimicrobial activity against Mycobacterium tuberculosis H37Rv assessed as drug concentration causing =<1% […] bacterial growth incubated for 21 to 30 days by proportion method; type: functional
How it was run: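 H37Rv grown on Löwenstein-Jensen medium; 10³ and 10⁵ CFU spread on 7H11 agar with 10% OADC containing serial twofold compound dilutions. Colonies counted after 21–30 days at 37 °C. […] Compounds dissolved in DMSO or NaOH.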

[3] = biological target: DNA gyrase subunit A/DNA gyrase subunit B (Mycobacterium tuberculosis (strain ATCC 25618 / H37Rv), UniProt P9WG45+P9WG47); experiment: Inhibition of Mycobacterium tuberculosis DNA gyrase GyrA/GyrB assessed as reduction of enzyme supercoiling activity using relaxed pBR322 DNA substrate incubated for 1 hr at 37 degC by ethidium bromide based gel electrophoresis
[4] = system: Mycobacterium leprae [G89C]
Mycobacterium leprae [5] = experiment: Inhibition of Mycobacterium leprae wild type DNA gyrase GyrA/GyrB-mediated DNA cleavable complex formation assessed as compound concentration inducing 25% DNA cleavage using relaxed pBR322 DNA substrate incubated for 1 hr at 30 degC by agarose gel electrophoresis
[6] = system: Mycobacterium leprae [A91V]; experiment: Inhibition of Mycobacterium leprae […] DNA gyrase GyrA/GyrB A91V mutant-mediated DNA cleavable complex formation assessed as compound concentration inducing 25% DNA cleavage using relaxed pBR322 DNA substrate incubated for 1 hr at 30 degC by agarose gel electrophoresis

Row | SMILES | IC50 (Mycobacterium leprae [1]) | MIC [2] | IC50 [3] | CC25 [4] | CC25 (Mycobacterium leprae [5]) | CC25 [6]
1 | CCOC(=O)C1CN(c2c(F)cc3c(=O)c(C(=O)O)cn(C4CC4)c3c2OC)CCN1 (stereo not drawn) | 17 µg/mL (≈ 39.2 µM) | > 32 µg/mL | 48.5 µM | inactive | 80 µg/mL (≈ 185 µM) | 
2 | CCN(CC)C(=O)OCC1CN(c2cc3c(cc2F)c(=O)c(C(=O)O)cn3C2CC2)CCN1 (stereo not drawn) | 118 µg/mL (≈ 256 µM) | 128 µg/mL (≈ 278 µM) | 575 µM | inactive | >240 µg/mL | inactive
3 | CCN(CC)C(=O)OCC1CN(c2c(F)cc3c(=O)c(C(=O)O)cn(C4CC4)c3c2OC)CCN1 (stereo not drawn) | 20 µg/mL (≈ 40.8 µM) | 32 µg/mL (≈ 65.2 µM) | 102 µM | inactive | 60 µg/mL (≈ 122 µM) | 
4 | COc1c(N2CCNC(C(=O)O)C2)c(F)cc2c(=O)c(C(=O)O)cn(C3CC3)c12 (stereo not drawn) | 20 µg/mL (≈ 49.3 µM) | 16 µg/mL (≈ 39.5 µM) | 39.5 µM | inactive | 27 µg/mL (≈ 66.6 µM) | 
5 | CCOC(=O)C1CN(c2cc3c(cc2F)c(=O)c(C(=O)O)cn3C2CC2)CCN1 (stereo not drawn) | 20 µg/mL (≈ 49.6 µM) | 4 µg/mL (≈ 9.92 µM) | 66.9 µM | inactive | 20 µg/mL (≈ 49.6 µM) | 
6 | CCCCNC(=O)OCC1CN(c2c(F)cc3c(=O)c(C(=O)O)cn(C4CC4)c3c2OC)CCN1 (stereo not drawn) | 10 µg/mL (≈ 20.4 µM) | 8 µg/mL (≈ 16.3 µM) | 34.7 µM | inactive | 10 µg/mL (≈ 20.4 µM) | 
7 | O=C(O)c1cn(C2CC2)c2cc(N3CCNC(C(=O)O)C3)c(F)cc2c1=O (stereo not drawn) | 30 µg/mL (≈ 79.9 µM) | 32 µg/mL (≈ 85.3 µM) | 53.3 µM | inactive | 30 µg/mL (≈ 79.9 µM) | 
8 | CCN1CCN(c2cc3c(cc2F)c(=O)c(C(=O)O)cn3C2CC2)CC1C(=O)O (stereo not drawn) | 35 µg/mL (≈ 86.8 µM) | 32 µg/mL (≈ 79.3 µM) | 119 µM | inactive | >240 µg/mL | inactive
9 | CCN1CCN(c2c(F)cc3c(=O)c(C(=O)O)cn(C4CC4)c3c2OC)CC1C(=O)O (stereo not drawn) | 55 µg/mL (≈ 127 µM) | 32 µg/mL (≈ 73.8 µM) | 201 µM | inactive | >240 µg/mL | 
10 | O=C(O)c1cn(C2CC2)c2cc(N3CCNCC3)c(F)cc2c1=O [CIPROFLOXACIN] | 2 µg/mL (≈ 6.04 µM) | 0.5 µg/mL (≈ 1.51 µM) |  | inactive |  | 
11 | CC1COc2c(N3CCN(C)CC3)c(F)cc3c(=O)c(C(=O)O)cn1c23 (stereo not drawn) [OFLOXACIN] | 8 µg/mL (≈ 22.1 µM) | 1 µg/mL (≈ 2.77 µM) | 16.6 µM | inactive | 10 µg/mL (≈ 27.7 µM) | 
12 | COc1c(N2CCNC(C)C2)c(F)cc2c(=O)c(C(=O)O)cn(C3CC3)c12 (stereo not drawn) [GATIFLOXACIN] | 3 µg/mL (≈ 7.99 µM) | 0.125 µg/mL (≈ 0.333 µM) | 7.99 µM | inactive | 1 µg/mL (≈ 2.66 µM) | 
13 | CCCCNC(=O)OCC1CN(c2cc3c(cc2F)c(=O)c(C(=O)O)cn3C2CC2)CCN1 (stereo not drawn) | 22 µg/mL (≈ 47.8 µM) | 16 µg/mL (≈ 34.7 µM) | 65.1 µM | inactive | 30 µg/mL (≈ 65.1 µM) | inactive
14 | COc1c(N2C[C@@H]3CCCN[C@@H]3C2)c(F)cc2c(=O)c(C(=O)O)cn(C3CC3)c12 [MOXIFLOXACIN] |  | 0.5 µg/mL (≈ 1.25 µM) |  | inactive |  | 
